PMI activator – activators of human PMI, primary screen, biochemical, fluorescence intensity, near-Km mannose 6-phosphate; Mannose-6-phosphate isomerase (Homo sapiens), P34949; purified human PMI, coupled resazurin fluorescence, 20 min; active compounds read high; 1 = vehicle control, 0 substrate-free wells; activation factor at 20 µM; hit rate 0.005% among 190,000;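 active means activation factor of 2 or more at 20 µM, relative to plate controls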
TNAP act hi DEA – TNAP activators at high phosphate acceptor level, primary screen, biochemical, luminescence, uHTS | Alkaline phosphatase, tissue-nonspecific isozyme (Homo sapiens), P05186 | purified TNAP, CDP-star luminescence, 1 M DEA, 30 min; active compounds read high; 0 = EDTA background, 1 = DMSO-only activity | activation factor at 20 µM | 200,000 tested, under 10 active | AID 1136, 2008;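 active means activation factor at least 2 at 20 µM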
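Control set: EDTA negative control, DMSO positive control / Assay system: human TNAP / Quantity: TNAP 1/800 final / Evaluation: TNAP activation factor scaled between EDTA and DMSO control wells / Measured by: luminescent substrate turnover signal / Compound dosing: one dose, 20 µM / Times: 30 min enzyme reaction at room temperature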
PMI act satM6P – human PMI activators, high substrate, primary screen, biochemical, fluorescence intensity, near-saturating mannose 6-phosphate; Mannose-6-phosphate isomerase (Homo sapiens), P34949; coupled PMI enzyme assay, resazurin fluorescence, 20 min; active compounds read high; 1 = untreated enzyme, 0 = substrate-free blank; activation factor at 20 µM; hit rate 0.34% among 190,000;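 active means activation factor of 2 or more at 20 µM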
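Test system: Human PMI in coupled enzyme assay | Input: 15 ng/mL PMI | Medium: HEPES-buffered pH 7.4 with magnesium and detergent | Compound: One concentration, 20 µM, in 1% DMSO | Incubation: Enzyme reaction with compound 20 min at room temperature | Detection: Diaphorase-driven resazurin-to-resorufin fluorescence, excitation 544, emission 590 nm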
TNAP inh hiacc – human TNAP enzyme inhibitors, primary screen, biochemical, luminescent, high phosphate acceptor level, uHTS. Alkaline phosphatase, tissue-nonspecific isozyme (Homo sapiens), P05186. hit rate 0.03% among 200,000. inhibition, % at 20 µM. purified TNAP, CDP-star luminescence, 1 M DEA;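 active means over 50% inhibition of tissue-nonspecific alkaline phosphatase at 20 µM in the single-dose screen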;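 further: plate controls were DMSO wells for no effect and EDTA-quenched wells as full inhibition for full effect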
TNAP inh no acc – human TNAP enzyme inhibitors, primary screen, biochemical, luminescent, no phosphate acceptor, uHTS; hit rate 0.26% among 200,000; AID 1012, 2008; inhibition, % at 20 µM; Alkaline phosphatase, tissue-nonspecific isozyme (Homo sapiens), P05186; purified TNAP, CDP-star luminescence, 30 min;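 active means tissue-nonspecific alkaline phosphatase inhibition above about 50% at 20 µM in the single-dose screen, limit read from the data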;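 further: 0% = DMSO negative control and 100% = EDTA positive control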
Rad51 HR inh – human RAD51 strand exchange inhibitors, primary screen, biochemical, fluorescence; DNA repair protein RAD51 homolog 1 (Homo sapiens), Q06609; hRad51 DNA strand exchange, fluorescence dequenching; inhibition, % at 10 µM; hit rate 0.085% among 200,000;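 active means inhibition above 40% at the single screening dose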;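 further: 0% = DMSO control wells and 100% = blanks with heterologous ssDNA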
Target sequence (Q06609 whole entry, looked up): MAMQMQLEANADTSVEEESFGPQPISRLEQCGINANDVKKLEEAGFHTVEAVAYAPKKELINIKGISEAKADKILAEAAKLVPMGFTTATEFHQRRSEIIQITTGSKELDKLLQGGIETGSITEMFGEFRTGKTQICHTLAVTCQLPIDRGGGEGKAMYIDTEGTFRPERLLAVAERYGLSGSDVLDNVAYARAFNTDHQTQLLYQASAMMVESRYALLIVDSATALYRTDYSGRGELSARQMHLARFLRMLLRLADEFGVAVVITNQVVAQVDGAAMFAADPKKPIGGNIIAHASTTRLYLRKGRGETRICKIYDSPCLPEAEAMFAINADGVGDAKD
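Read-out basis: percent inhibition relative to plate controls and blanks / Assay system: human Rad51 nucleoprotein filaments preassembled on unlabelled ssDNA / Timing: filaments 15 min 37 °C, then compound 30 min / Control set: per-plate controls and blanks / Technique: fluorescence dequenching at 485/520 nm / Compound: 10 µM final, single point / Also added: Fluorescein- and BHQ1-tagged 47-mer duplex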
* = called active by the depositor; . = no result given. Rows were chosen to be rich in hits. Some 0.6% of all compounds tested hit in one or more screens of this group.

SMILES	PMI activator	TNAP act hi DEA	PMI act satM6P	TNAP inh hiacc	TNAP inh no acc	Rad51 HR inh
Cc1ccc(/C=C2\C(=O)NC(=S)N(c3ccc(F)cc3)C2=O)s1	1.6	1	2.1*	-1	2	9
CCN(C(C)=O)c1cccc(-c2ccnc3c(C#N)cnn23)c1	0.9	1	1	-4	-7	.
CN1C(=O)NC(=O)[C@]2(Cc3ccccc3N3CCN(c4ccccc4)CC32)C1=O (stereo not given in full)	1.7	0.9	2.1*	10	-8	-1
O=c1c2ccccc2nc(/C=C/c2ccc3c(c2)OCO3)n1-c1cccc(O)c1	0.7	1	0.8	0	-10	1
COc1ccc(Cn2c(O)c(/C=N/NC(=O)c3ccccc3)c(=O)[nH]c2=O)cc1	1.1	1	1.2	0	71*	-13
Cc1nn(Cc2ccc(Cl)cc2Cl)c(Cl)c1C(=O)NC1CCCc2ccccc21 (stereo not given)	1	1	0.9	-4	-5	1

High-throughput results as filed in PubChem.
